This note sets out measurements from ChEMBL document CHEMBL1156205, “Synthesis and antibacterial activity of new 9-O-arylpropenyloxime ketolides” (2010).

Common to all, as to type: functional
Test [1] relates to Streptococcus pyogenes. Nature of the test: Antibacterial activity against Streptococcus pyogenes isolate 1 by agar dilution method. In a few lines:
(§1)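 MIC measured by agar dilution on Mueller–Hinton agar. Strains were a reference culture and clinically isolated strains. The pneumococcal isolates were penicillin-susceptible clinical isolates.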
A general note: Agar dilution tests growth on a series of plates holding different concentrations.

The test system of test [2] is Streptococcus pyogenes. Put plainly: Antibacterial activity against Streptococcus pyogenes isolate 2 by agar dilution method. In a few lines:
as §1

The subject of test [3] is Streptococcus pneumoniae. Nature of the test: Antibacterial activity against penicillin intermediate-resistant Streptococcus pneumoniae isolate I2 by agar dilution method. An outline of the steps: (§2)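 MIC determined by agar dilution on Mueller–Hinton agar against clinically isolated penicillin-intermediate-resistant S. pneumoniae.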
Test [4] has as its system Staphylococcus aureus. Nature of the test: Antibacterial activity against methicillin-resistant Staphylococcus aureus 2 by agar dilution method. An outline of the steps:
(§3)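 MIC determined by agar dilution on Mueller–Hinton agar against clinical strains of methicillin-resistant S. aureus.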

Test [5] relates to Staphylococcus aureus. Put plainly: Antibacterial activity against methicillin-susceptible Staphylococcus aureus ATCC 29213 by agar dilution method. An outline of the steps: (§4)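 MIC determined by agar dilution on Mueller–Hinton agar against reference strains.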
Test [6] relates to Streptococcus pyogenes. Nature of the test: Antibacterial activity against Streptococcus pyogenes isolate 3 by agar dilution method. An outline of the steps: as §1
The subject of test [7] is Streptococcus pneumoniae. Nature of the test: Antibacterial activity against penicillin-susceptible Streptococcus pneumoniae isolate S1 by agar dilution method. An outline of the steps: as §1
The subject of test [8] is Staphylococcus aureus. Put plainly: Antibacterial activity against methicillin-resistant Staphylococcus aureus 3 by agar dilution method. An outline of the steps: as §3
The test system of test [9] is Streptococcus pneumoniae. Nature of the test: Antibacterial activity against penicillin intermediate-resistant Streptococcus pneumoniae isolate I1 by agar dilution method. An outline of the steps: as §2
The test system of test [10] is Streptococcus pyogenes. Put plainly: Antibacterial activity against Streptococcus pyogenes ATCC 8668 by agar dilution method. In a few lines:
as §1

The test system of test [11] is Streptococcus pneumoniae. Put plainly: Antibacterial activity against penicillin-susceptible Streptococcus pneumoniae isolate S2 by agar dilution method. An outline of the steps:
as §1

The subject of test [12] is Staphylococcus aureus. Put plainly: Antibacterial activity against methicillin-susceptible Staphylococcus aureus isolate 2 by agar dilution method. In a few lines: (§5)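 MIC determined by agar dilution on Mueller–Hinton agar against clinically isolated methicillin-susceptible S. aureus.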
For test [13], the system named is Streptococcus pneumoniae. Nature of the test: Antibacterial activity against penicillin intermediate-resistant Streptococcus pneumoniae isolate I3 by agar dilution method. In a few lines:
as §2

Test [14] concerns Streptococcus pneumoniae. Nature of the test: Antibacterial activity against Streptococcus pneumoniae ATCC 49619 by agar dilution method. Particulars: ATCC49619. An outline of the steps:
as §4

In test [15] the test system is Staphylococcus aureus. Nature of the test: Antibacterial activity against methicillin-susceptible Staphylococcus aureus isolate 1 by agar dilution method. An outline of the steps: as §5
The test system of test [16] is Staphylococcus aureus. Put plainly: Antibacterial activity against methicillin-resistant Staphylococcus aureus 1 by agar dilution method. In a few lines:
as §3

The subject of test [17] is Staphylococcus aureus. Nature of the test: Antibacterial activity against methicillin-susceptible Staphylococcus aureus isolate 3 by agar dilution method. An outline of the steps:
as §5

Each structure is given as a SMILES string. In brackets after ≈: the same amount, converted by molar mass.

As to `CC[C@H]1OC(=O)[C@H](C)C(=O)[C@H](C)[C@@H](O[C@@H]2O[C@H](C)C[C@H](N(C)C)[C@H]2O)[C@](C)(OC)C[C@@H](C)/C(=N\OC/C=C/c2cccc(C3OCCO3)c2)[C@H](C)[C@@H](O)[C@]1(C)O`, the MIC – broadly, the least concentration at which growth counts as inhibited – is 0.06 µg/mL (≈ 0.0759 µM) in the test on Streptococcus pyogenes [1]; 0.25 µg/mL (≈ 0.316 µM) in the test with Streptococcus pyogenes [2]; 0.25 µg/mL (≈ 0.316 µM) in the test on Streptococcus pneumoniae [3]; 128 µg/mL (≈ 162 µM) in the test on Staphylococcus aureus [4]; 0.5 µg/mL (≈ 0.632 µM) with Staphylococcus aureus [5]; 0.25 µg/mL (≈ 0.316 µM) against Streptococcus pyogenes [6]. Moreover, the MIC in the test on Streptococcus pneumoniae [7] was determined as 0.06 µg/mL (≈ 0.0759 µM); against Staphylococcus aureus [8], 1 µg/mL (≈ 1.26 µM); in the test with Streptococcus pneumoniae [9] it was 64 µg/mL (≈ 80.9 µM); with Streptococcus pyogenes [10], 0.25 µg/mL (≈ 0.316 µM); against Streptococcus pneumoniae [11], 0.06 µg/mL (≈ 0.0759 µM); in the test on Staphylococcus aureus [12], 1 µg/mL (≈ 1.26 µM). Further, the MIC against Streptococcus pneumoniae [13] turned out to be 0.25 µg/mL (≈ 0.316 µM); in the test on Streptococcus pneumoniae [14], 0.25 µg/mL (≈ 0.316 µM); against Staphylococcus aureus [15] it was 1 µg/mL (≈ 1.26 µM); with Staphylococcus aureus [16], 128 µg/mL (≈ 162 µM); in the test on Staphylococcus aureus [17], 0.5 µg/mL (≈ 0.632 µM).
On to `CC[C@H]1OC(=O)[C@H](C)C(=O)[C@H](C)[C@@H](O[C@@H]2O[C@H](C)C[C@H](N(C)C)[C@H]2O)[C@](C)(OC)C[C@@H](C)/C(=N\OC/C=C/c2ccc3c(c2)OCO3)[C@H](C)[C@@H](O)[C@]1(C)O`, for which the MIC came to 0.06 µg/mL (≈ 0.0786 µM) against Streptococcus pyogenes [1]; 0.25 µg/mL (≈ 0.328 µM) in the test with Streptococcus pyogenes [2]; 0.25 µg/mL (≈ 0.328 µM) against Streptococcus pneumoniae [3]; 128 µg/mL (≈ 168 µM) against Staphylococcus aureus [4]; 1 µg/mL (≈ 1.31 µM) in the test with Staphylococcus aureus [5]; 0.25 µg/mL (≈ 0.328 µM) in the test with Streptococcus pyogenes [6]. Also, the minimum inhibitory concentration (MIC) against Streptococcus pneumoniae [7] was 0.06 µg/mL (≈ 0.0786 µM); against Staphylococcus aureus [8], 1 µg/mL (≈ 1.31 µM); in the test on Streptococcus pneumoniae [9], 64 µg/mL (≈ 83.9 µM); against Streptococcus pyogenes [10], 0.25 µg/mL (≈ 0.328 µM); against Streptococcus pneumoniae [11], 0.06 µg/mL (≈ 0.0786 µM); against Staphylococcus aureus [12], 0.5 µg/mL (≈ 0.655 µM). For the same compound, the MIC in the test with Streptococcus pneumoniae [13] was determined as 0.25 µg/mL (≈ 0.328 µM); against Streptococcus pneumoniae [14] it was 0.25 µg/mL (≈ 0.328 µM); in the test with Staphylococcus aureus [15], 1 µg/mL (≈ 1.31 µM); with Staphylococcus aureus [16] it was 128 µg/mL (≈ 168 µM); in the test on Staphylococcus aureus [17] it was 0.5 µg/mL (≈ 0.655 µM).
